# Screens: PubChem BioAssay, several laboratories
# Sampled rows, rich in hits. Any-hit rate of the full collection: about 2.8%.
# JMJD2C inh: inhibitors of GASC-1 histone demethylase, primary screen, biochemical, fluorescence, DELFIA europium; 0.069% of 330,000 active; Lysine-specific demethylase 4C (Homo sapiens), Q9H3R0; inhibition, % at 2.35 µM; AID 2099, 2009; GST-JMJD2C(1-420) H3K9me3 demethylation;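 active means more than half of a compound's replicate wells show inhibition beyond 50%, single wells judged on their own value; inconclusive means some, but no more than half, of replicates pass 50% inhibition; inactive means no replicate passes 50% inhibition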;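 further: signal counts dimethyl H3K9 product captured on neutravidin plate; 0% = median of DMSO wells and 100% = 0.3 times that DMSO median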
# Target sequence (Q9H3R0 1-420 limits assumed): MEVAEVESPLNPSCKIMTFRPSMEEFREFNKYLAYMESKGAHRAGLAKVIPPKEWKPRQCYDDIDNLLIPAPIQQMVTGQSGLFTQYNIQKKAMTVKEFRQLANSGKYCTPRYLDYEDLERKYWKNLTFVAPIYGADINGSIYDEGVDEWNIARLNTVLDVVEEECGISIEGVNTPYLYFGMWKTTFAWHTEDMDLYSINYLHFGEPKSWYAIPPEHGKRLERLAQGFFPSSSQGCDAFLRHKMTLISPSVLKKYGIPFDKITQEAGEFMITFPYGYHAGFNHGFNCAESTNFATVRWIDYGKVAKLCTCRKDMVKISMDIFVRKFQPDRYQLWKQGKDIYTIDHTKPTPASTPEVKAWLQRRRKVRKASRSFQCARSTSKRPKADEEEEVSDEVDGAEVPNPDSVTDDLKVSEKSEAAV
# GRIN3A LBD mod: binders of NR3A ligand-binding domain, primary screen, biophysical, differential scanning fluorimetry, uHTS; Glutamate receptor ionotropic, NMDA 3A (GRIN3A) ligand-binding domain; NR3A LBD differential scanning fluorimetry, Tm shift; 0% = protein alone, 100% = glycine-bound protein; Tm shift relative to glycine control, % at 25 µM; 2.5% of 340,000 active;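 active means melting temperature shift of at least 10% of the positive control shift, at one fixed dose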
# Rtt109 Vps75: inhibitors of C. albicans Rtt109/Vps75 HAT, primary screen, biochemical, ThioGlo CoA-SH fluorescence, plate reader; inhibition, % at 34.9 µM; 0.16% of 330,000 active; purified Rtt109/Vps75, 4 h; AID 540336, 2011;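 active means inhibition of at least 50% in every replicate; inconclusive means best replicate reaches 50% inhibition but some replicates fall short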
# T cell HTS: modulators of CD8 T cell-vesicle binding, primary screen, mouse 2C CD8+ T cells, flow cytometry | 2C CD8+ T cell-vesicle binding; active compounds read low | response (vesicle binding), % at 7 µM | 0.068% of 330,000 active | AID 2052, 2009;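 active means response, share of CD8 T cells binding vesicles, and their 90th percentile fluorescence all below set limits, cut at about 80% in these data, passing the limit was not always enough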;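 further: values below 100% mean blocked vesicle binding to the CD8+ T cells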
#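 Incubation: binding step 1.5 h, 37 °C, antibody labelling 20 min, ice; system: murine 2C transgenic CD8+ T lymphocytes; technique: cytometric PE anti-B7-1 and Alexa647 anti-CD8 signals after 1% paraformaldehyde fixation; also added: QL9-charged Drosophila Ld/ICAM-1/B7-1 vesicles; control set: naked versus QL9-loaded vesicles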
# Active calls of the source: *; i = inactive; ? = inconclusive; / = no result given; ! = repeats disagree.
SMILES,JMJD2C inh,GRIN3A LBD mod,Rtt109 Vps75,T cell HTS
Cc1ccc(NC(=O)Nc2cnc3ccccc3c2)cc1,0.6,27.5*,-6.5,346.1
COc1cccc(-c2nn(-c3ccc(C)cc3)cc2C(=O)N(C)CC(=O)Nc2cccc(F)c2)c1,-9.4,13.1*,-5.5,426.3
NC(=S)N/N=C/c1c[nH]c2ccc(OCc3ccccc3)cc12,7.2,10.1*,0.9,512.4
COc1ccc(C(=O)Nn2c(SCc3cccc([N+](=O)[O-])c3)nc3ccccc3c2=O)cc1,-5.7,17.4*,26.0,400.7
CC(C)(C)c1ccc(C(=O)CC(Sc2ccc(Cl)cc2)C(=O)O)cc1 (stereo unspecified),-4.2,2.2,126.0*,541.3
O=C(CSc1nc2ccccc2c2c1CCCC2)N1CCOCC1,-19.0,-2.3,-0.8,184.2
COc1ccc(CNc2cccnc2)c(OC)c1OC,/,-0.7,8.4,/
COC(=O)Cc1ccc(NC(=S)NCc2cccc(OC)c2)cc1,17.2,0.8,0.2,422.1
CNc1ccc(N=Nc2cccc3ncccc23)cc1,/,-13.3,-1.8,/
COc1cc(/C=N/NS(=O)(=O)c2ccc(C)cc2)ccc1OCc1cccc(C(=O)O)c1,13.3,-0.4,3.6,188.3
Cc1ccc(NC(=O)CCC(=O)N/N=C/c2ccc(O)cc2O)cc1,7.0,4.2,2.6,234.0
CCOC(=O)c1cccc(C2=CC(=O)C[C@H](c3ccc(Cl)cc3)C2)c1,-4.9,0.0,-9.2,297.5
CCC(Oc1ccccc1)C(=O)OCC(=O)Nc1sccc1C(N)=O (stereo unspecified),/,-1.7,1.9,245.1
COCCOc1ccc(C(F)(F)F)cc1NC(=O)COC(=O)C12CC3CC(CC(O)(C3)C1)C2,4.1,26.0*,-4.0,255.9
Cc1cccc(NC(=S)N/N=C/c2c[nH]c3ccccc23)c1,-4.0,33.1*,6.3,313.6
C=CCNC(C(=O)Nc1cccc(OC)c1)c1ccccc1 (stereo unspecified),0.4,14.9*,-2.2,154.4
CCOc1ccc2nc(NC(=O)c3ccc(OCC4CCCO4)cc3)sc2c1 (stereo unspecified),-0.6,19.7*,/,90.9
O=C(Nc1ccccc1)Nc1cccc(NC(=O)Nc2ccccc2)c1F,0.4,24.3*,18.8,248.7
CC(=O)Nc1ccc(S(=O)(=O)Nc2cccc(C(=O)Nc3ccccc3C(=O)O)c2)cc1,3.3,4.9,0.6,177.9
O=C(NCCc1ccc(Cl)cc1)C1CCN(S(=O)(=O)c2ccc(Br)s2)CC1,-1.7,-3.6,1.4,818.7
Nc1ccc2nc(-c3ccc(-c4nc5ccc(N)cc5[nH]4)cc3)[nH]c2c1,-2.3,17.9*,/,162.3
COc1cccc(/C=N/N2CCN(C3c4ccccc4-c4ccccc43)CC2)c1O,-10.7,-0.4,-3.8,60.9
Cc1ccc(NC(=O)c2cc3cc(OC(F)(F)F)ccc3[nH]2)cc1,-27.7,0.9,/,172.6
CCOc1ccc(NC(=O)c2ccc(NC(=S)NC3CCCCC3)cc2)cc1,1.6,28.0*,34.9,208.1
Cc1nn(CCCC(=O)NC(C)c2ccccc2)c(=O)c2nn(-c3ccccc3)c(C)c12 (stereo unspecified),0.6,-2.2,-8.1,342.2
SMILES,JMJD2C inh,GRIN3A LBD mod,Rtt109 Vps75,T cell HTS
CNC(=O)CC1C(=O)N(c2ccc(Cl)cc2)C(=S)N1NC(=O)c1cccc(F)c1 (stereo unspecified),3.8,0.2,-3.7,220.8
Cc1ccccc1Cn1nnc(-c2ccc(F)cc2)n1,20.0,-0.7,-0.6,188.8
Cc1nn2c(N3CCN(C4CCCC4)CC3)cc(C(C)(C)C)nc2c1-c1ccccc1,-0.9,12.7*,-3.5,81.8
O=C(CCc1nc(-c2ccccc2F)no1)NCCN1CCOCC1,1.1,14.2*,2.3,406.7
COc1ccc(OCC(=O)O/N=C(\N)Cc2ccc(Cl)cc2)cc1,-4.2,14.6*,4.2,176.6
C=CCNc1nc(-c2ccc(O)c(C(N)=O)c2)cs1,-0.1,-13.9,7.9,268.6
CN1CCN(c2nc(C#N)cc(-c3ccccc3)n2)CC1,-1.7,10.8*,-3.0,421.7
CN(C)c1ccc(/C=N/NC(=O)c2cc(-c3ccc4c(c3)OCO4)n[nH]2)cc1,0.2,12.4*,-2.8,280.0
CCCc1c(C(=O)N/N=C/c2cccs2)nnn1-c1nonc1N,38.1,17.2*,-1.9,116.6
COc1ccc(NC(C)=[N+](C)CCNS(=O)(=O)c2ccc(Cl)cc2)cc1,-7.5,2.3,2.2,328.3
S=C(NCCSCc1ccc(Cl)cc1)Nc1ccccc1,5.4,11.5*,5.5,68.8
Cn1ncc(Br)c1C(=O)Nc1ccc(Br)cn1,1.0,-3.4,3.7,487.0
CC(C)c1nnc(NC(=O)CCC(=O)NCc2cccs2)s1,7.3,-1.7,53.4*,555.1
COc1ccc(Br)cc1CN(C)C(=O)c1ccccc1SCC(=O)N1CCCC1,/,-2.2,-6.6,/
Nc1nc(SCC(=O)Nc2ccc(OC(F)(F)F)cc2)[nH]c(=O)c1NC(=O)c1ccc(Br)o1,-9.8,16.8*,4.6,128.2
Cn1nc(C(=O)N2CCN(c3ccccn3)CC2)c2ccccc2c1=O,-39.1,1.8,-11.8,i
Cn1ncc(Br)c1C(=O)Nc1ccc(Cl)cn1,1.4,13.1*,-8.8,260.5
Nn1c(SCC(=O)NC2CCS(=O)(=O)C2)nnc1-c1ccco1 (stereo unspecified),9.2,-1.3,1.7,272.4
CCOc1ccc2[nH]c(C(=O)N/N=C/c3ccc(OC)cc3)cc2c1,-3.5,/,1.7,228.6
C=CCn1c(SCC(=O)N(CCOC)c2c(N)n(CCCC)c(=O)[nH]c2=O)nnc1-c1ccc(Cl)cc1,4.6,-0.6,3.2,224.7
CCN1CCN(c2oc(-c3ccccc3C)nc2S(=O)(=O)c2ccccc2)CC1,/,0.2,2.4,/
O=[N+]([O-])c1cccc(/C=C/c2ccc3cccc(O)c3n2)c1,-36.6,7.2,2.3,292.7
CC(C)CNC1CS(=O)(=O)CC1O (stereo unspecified),-2.8,-0.8,-8.7,0.0
CCOc1ccc(S(=O)(=O)Nc2ccccc2C(=O)N/N=C/c2c(OC)ccc3ccccc23)cc1,10.2,22.1*,2.7,464.9
CN(CC(=O)Nc1cccc(F)c1)C(=O)c1cn(-c2ccccc2)nc1-c1ccc(F)cc1,-0.9,35.0*,6.5,352.0
SMILES,JMJD2C inh,GRIN3A LBD mod,Rtt109 Vps75,T cell HTS
CC(C)CN(C(=O)COC(=O)Cc1cccc2ccccc12)c1c(N)n(Cc2ccccc2)c(=O)[nH]c1=O,0.0,0.2,/,509.5
Cc1ccc(CCNC(=O)CSCc2ccc(F)cc2)cc1,-25.3,-0.4,0.1,185.0
Cn1c(Cn2c(=O)sc3ccccc32)nnc1SCC(=O)NC1CCCCC1,-9.0,-1.6,-5.8,67.6*
Cc1cc(=O)[nH]c2c(N=Nc3ccc(O)cc3)c(N)nn12,14.1,6.1,-1.8,/
COC(=O)CSc1nc(C2CC2)cc(C(F)(F)F)c1C#N,-2.3,18.0*,-6.9,478.1
Nc1nn2c(C(F)(F)F)cc(=O)[nH]c2c1N=Nc1cccc(F)c1,9.6,21.1*,0.4,/
